# Data taken from PubChem BioAssay.
# Activity calls are given as the source filed them.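 Rule for the calls, unless noted: active = fluorescence slope higher than the sample average by over 3 SD (cut at about -0.22 in these data, passing the limit was not always enough); inactive = the rest.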
# What was measured:
# [1] = inhibitors of TNFa-induced NFkB p65 translocation, primary screen, imaging, HUVEC, MLSMR starter and 10KST1 sets (AID 438;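 active = inhibition above 20% together with a positive visual image hit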;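 note: compound added about 3h40 before a 20 min TNFalpha stimulation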;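 for inhibition: signal is the nuclear over cytoplasmic p65 intensity ratio per well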); conditions: HUVEC TNFa-induced p65 nuclear translocation; cell count: measured here: nuclei count (cytotoxicity indicator), at 2.08 µM; inhibition: at 2 µM, stronger effect = higher value, 0% TNFa-plus-vehicle, 100% no-TNFa wells
# [2] = inhibitors of mutant huntingtin aggregation, primary screen, imaging, exon1htt(103Q)mCFP cells, high-content imaging (AID 483;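 active = visual image review flags a hit and inhibition of aggregation exceeds 20%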;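 note: compound exposure lasted 3 days before fixation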;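 for nuclei count: percent of the per-plate median nuclei count of sample wells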); conditions: exon1htt(103Q)mCFP cell line, aggregate imaging, at 2 µM; inhibition of aggregation: stronger effect = higher value; nuclei count: measured here: cell count, toxicity
# [3] = inhibitors of E-selectin induction by TNFa, primary screen, imaging, HUVEC, immunofluorescence, MLSMR starter and 10KST1 sets (AID 487;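 active = visually confirmed hit in the image check and inhibition above 20%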;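 for inhibition: signal is fraction of cell area covered by stained E-selectin grains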;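 for nuclei count: 100% = median nuclei count of all wells on the same plate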); conditions: HUVEC TNFalpha-induced E-selectin immunofluorescence imaging, at 2 µM; inhibition: stronger effect = higher value; nuclei count: measured here: cell number, toxicity
# [4] = target: Voltage-gated potassium channel subunit beta-2 (Rattus norvegicus) (UniProt P62483); experiment: KvBeta enzyme negative modulators, primary screen, biochemical, NADPH fluorescence (AID 622); conditions: recombinant KvBeta, 4-cyanobenzaldehyde reduction, at 10 µM, stronger effect = higher value;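 note: slope of raw intensity against log time taken from 70 to 1610 s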
# [5] = target: Voltage-gated potassium channel subunit beta-2 (Rattus norvegicus) (UniProt P62483); experiment: KvBeta positive modulators, primary screen, biochemical, NADPH fluorescence (AID 623;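 active = NADPH fluorescence slope more negative than the mean of all samples by about 3 SD, 99.7% confidence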;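 note: fluorescence intensity change per second fitted from 20 to 320 s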); conditions: Recombinant KvBeta, NADPH fluorescence decrease slope, 10 min; at 10 µM; stronger effect = lower value
# [6] = target: Muscarinic acetylcholine receptor M4 (Homo sapiens) (UniProt P08173); experiment: compounds altering M4/GIRK thallium flux, either direction, primary screen, M4 allosteric agonist project, cell-based, HEK293 M4/GIRK, BTC-AM (AID 625;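 active = fluorescence slope after compound addition differing from the mean of all tested samples at 99.7% confidence, mostly higher but some lower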;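 note: thallium influx through GIRK channels coupled to M4 in HEK293 cells with BTC-AM dye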); conditions: at 10 µM, actives lie on both sides
# Outline: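 Material – HEK293 cells with M4 receptor and GIRK channels · Buffer or medium – pH 7.3 thallium assay buffer · Doses – one dose, 10 µM final · Timing – cells overnight at 37 °C, BTC-AM loading 1 h, reads 2 min total · Measured by – kinetic fluorescence with BTC-AM dye · Controls – carbachol and DMSO controls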
# [7] = inhibitors of Sendai virus-induced IRF3 signaling, primary screen, TLR/RLR signaling modifier project, cell-based, Sendai virus stimulus, luciferase, 10K MLSCN set (AID 602276;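 active = inhibition at or above 50% at 10 µM; inactive = inhibition below 50%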;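 note: firefly luciferase from ISG56 promoter only with Renilla not read in this screen; 0% = Sendai virus plus DMSO and 100% = medium plus DMSO without virus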); conditions: HEK293 RL24 IRF3 luciferase reporter, at 10 µM, stronger effect = higher value
# [8] = inhibitors of poly I:C-induced TLR3 signaling, primary screen, cell-based, poly I:C stimulus, luciferase, 10K MLSCN set (AID 602277;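 active = inhibition of the reporter signal at or above 50%; inactive = inhibition below 50%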); conditions: HEK293-TLR3 RL24 IRF3 luciferase reporter, at 10 µM, stronger effect = higher value
# Sequence of Voltage-gated potassium channel subunit beta-2 (Rattus norvegicus) (P62483 whole entry, looked up): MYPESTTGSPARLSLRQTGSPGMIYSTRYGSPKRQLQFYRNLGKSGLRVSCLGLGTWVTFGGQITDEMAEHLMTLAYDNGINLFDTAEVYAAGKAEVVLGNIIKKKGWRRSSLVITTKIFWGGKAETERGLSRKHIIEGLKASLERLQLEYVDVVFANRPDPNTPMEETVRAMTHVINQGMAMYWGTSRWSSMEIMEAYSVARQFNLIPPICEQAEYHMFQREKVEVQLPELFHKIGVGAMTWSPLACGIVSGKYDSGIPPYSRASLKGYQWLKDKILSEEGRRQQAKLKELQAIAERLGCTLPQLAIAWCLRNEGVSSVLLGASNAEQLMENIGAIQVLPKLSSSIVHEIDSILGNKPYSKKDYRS
# Sequence of Muscarinic acetylcholine receptor M4 (Homo sapiens) (P08173 whole entry, looked up): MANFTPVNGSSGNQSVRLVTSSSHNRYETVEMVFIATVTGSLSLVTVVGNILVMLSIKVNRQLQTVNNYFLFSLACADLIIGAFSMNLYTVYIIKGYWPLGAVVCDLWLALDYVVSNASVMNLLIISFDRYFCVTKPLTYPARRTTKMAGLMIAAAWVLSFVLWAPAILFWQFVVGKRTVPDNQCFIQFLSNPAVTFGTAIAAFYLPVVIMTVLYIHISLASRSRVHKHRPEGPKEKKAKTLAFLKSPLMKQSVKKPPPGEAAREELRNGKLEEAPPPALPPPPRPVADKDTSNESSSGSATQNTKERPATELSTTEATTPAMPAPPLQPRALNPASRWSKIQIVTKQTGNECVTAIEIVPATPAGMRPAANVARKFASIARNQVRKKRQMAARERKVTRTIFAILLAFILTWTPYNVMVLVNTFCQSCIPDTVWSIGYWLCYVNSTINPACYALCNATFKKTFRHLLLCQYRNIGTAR
SMILES,cell count [1],inhibition [1],inhibition of aggregation [2],nuclei count [2] [%],inhibition [3],nuclei count [3] [%],fluorescence slope [4],NADPH fluorescence slope [5],fluorescence slope [6],inhibition [7],inhibition [8]
Cc1[nH]c(=O)[nH]c(=O)c1S(=O)(=O)N(C)Cc1ccccc1,433,1.1% (inactive),-2.7% (inactive),110,-90.2% (inactive),110,-0.491 (inactive),3.7e-05 (inactive),0.00478 (inactive),3.97% (inactive),13.8% (inactive)
COc1ccc(-c2cn3c(C)c(C(=O)Nc4cc(NC(C)=O)ccc4OC)sc3n2)cc1,693,7.3% (inactive),-40.3% (inactive),59,-116% (inactive),118,-0.166 (inactive),-6.9e-06 (inactive),0.00656 (inactive),42.7% (inactive),26.4% (inactive)
Cc1nc2ccccn2c1P(=O)(N1CCCCC1)N1CCCCC1,666,-11.7% (inactive),-0.1% (inactive),77,-64.2% (inactive),108,-0.526 (inactive),-1.7e-06 (inactive),0.00464 (inactive),20.1% (inactive),20.6% (inactive)
Nc1nc(N)nc(-c2ccccc2)n1,402,6% (inactive),12% (inactive),91.3,22.3% (inactive),102,-0.599 (inactive),-3.3e-05 (inactive),0.00335 (inactive),13.8% (inactive),13.5% (inactive)
COc1ccc(NC(=O)N2CCC(O)(c3cccnc3)CC2)c(OC)c1,643,-6.3% (inactive),13% (inactive),88.6,-161% (inactive),145,-0.558 (inactive),-3.4e-05 (inactive),0.00818 (inactive),10.9% (inactive),12.7% (inactive)
CCOC(=O)c1[nH]c(C)c(C(=O)N(C)C)c1C,684,-10.9% (inactive),14.5% (inactive),111,-68% (inactive),106,-0.465 (inactive),-1.4e-05 (inactive),0.00674 (inactive),-36.1% (inactive),99.3% (active)
COc1ccccc1CN1C(=O)CCC1(C)C(=O)NC1CCCCCC1 (stereo not drawn),452,5.3% (inactive),14.8% (inactive),63.8,-184% (inactive),115,-0.44 (inactive),0.000132 (inactive),0.00525 (inactive),0.126% (inactive),9.28% (inactive)
Cc1nc2ccccc2c(=O)n1/N=C/c1ccncc1,644,-6.3% (inactive),-10.1% (inactive),109,-2.9% (inactive),92.1,-0.526 (inactive),-3.4e-05 (inactive),0.00441 (inactive),-4.49% (inactive),4.48% (inactive)
O=C(Nc1ccccc1C(=O)N1CCCCCC1)c1cccc(S(=O)(=O)N2CCOCC2)c1,492,-6.5% (inactive),-11.4% (inactive),74.5,-60.5% (inactive),84.2,-0.572 (inactive),-2.1e-05 (inactive),0.00535 (inactive),3.13% (inactive),10.6% (inactive)
COC(=O)COc1ccc(C(=O)OC)cc1,384,5% (inactive),9.9% (inactive),100,-33.2% (inactive),102,-0.456 (inactive),1.1e-05 (inactive),0.00492 (inactive),6.44% (inactive),10.8% (inactive)
O=c1[nH]c2ccccc2nc1NCCN1CCOCC1,404,-26.6% (inactive),-31.4% (inactive),98.9,-80.4% (inactive),134,-0.553 (inactive),-6.2e-05 (inactive),0.00364 (inactive),8.81% (inactive),1.66% (inactive)
CC(C)N(C(=O)COC(=O)c1ccc(O)cc1)C(C)C,467,1% (inactive),12.6% (inactive),112,-8.7% (inactive),121,-0.553 (inactive),-3.1e-05 (inactive),0.00574 (inactive),17.3% (inactive),14.3% (inactive)
Cc1ccc(Cn2c(C(=O)NCCCN3CCOCC3)cc3sccc32)cc1,765,-5.9% (inactive),-85.9% (inactive),111,-218% (inactive),118,-0.486 (inactive),1.1e-05 (inactive),0.00431 (inactive),14.1% (inactive),31.6% (inactive)
COc1cc(OC)c(C(=O)Nc2ncn[nH]2)cc1OC,667,-1.1% (inactive),-12% (inactive),107,-95.9% (inactive),108,-0.537 (inactive),-0.000156 (inactive),0.00435 (inactive),17.7% (inactive),19.5% (inactive)
Cc1ccc(-n2c3c(cc(C(=O)O)c2=O)C(=O)CC(C)(C)C3)cc1,418,2.8% (inactive),6.9% (inactive),109,3.1% (inactive),110,-0.377 (inactive),4.6e-05 (inactive),0.00507 (inactive),17% (inactive),24.4% (inactive)
COc1ccc(CC(=O)OCC(=O)NC(=O)NC2CCCCC2)cc1,505,-13.7% (inactive),-0.9% (inactive),80.9,-5.5% (inactive),121,-0.509 (inactive),4.4e-05 (inactive),0.00502 (inactive),9.64% (inactive),15.4% (inactive)
COc1cc(OC)cc(-c2nc3cc(C)ccc3o2)c1,424,1.7% (inactive),-2% (inactive),90.1,-55.4% (inactive),99.4,-0.55 (inactive),-4.6e-05 (inactive),0.00552 (inactive),-23.5% (inactive),-45.9% (inactive)
CCCS(=O)(=O)N1CCC(C(=O)N2CCCC2)CC1,657,-9.9% (inactive),-6.5% (inactive),96.1,-70.4% (inactive),107,-0.611 (inactive),-8.1e-06 (inactive),0.00435 (inactive),18.9% (inactive),8.55% (inactive)
